Results: ChEMBL document CHEMBL1153207, “Continued exploration of the triazolopyridine scaffold as a platform for p38 MAP kinase inhibition” (Bioorg Med Chem Lett, 2010)

Legend:
[1] = target: Mitogen-activated protein kinase 14 (Homo sapiens, UniProt Q16539); experiment: Inhibition of p38 alpha
[2] = Metabolic stability in rat liver microsomes at 2 uM; type: ADME, Microsome; conditions: read-out: Stability
[3] = Metabolic stability in human liver microsomes at 2 uM; type: ADME, Microsome; conditions: read-out: Stability
Rattus norvegicus = experiment: Inhibition of LPS-stimulated TNFalpha release Lewis rat at 5 mg/kg after 4 hrs by ELISA; type: functional
Method in brief: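 Male Lewis rats were pre-dosed with compound at set times before an iv lipopolysaccharide challenge. Blood was taken 1.5 h after challenge and TNF-α levels were measured by ELISA.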

Sequence of Mitogen-activated protein kinase 14 (Q16539 whole entry): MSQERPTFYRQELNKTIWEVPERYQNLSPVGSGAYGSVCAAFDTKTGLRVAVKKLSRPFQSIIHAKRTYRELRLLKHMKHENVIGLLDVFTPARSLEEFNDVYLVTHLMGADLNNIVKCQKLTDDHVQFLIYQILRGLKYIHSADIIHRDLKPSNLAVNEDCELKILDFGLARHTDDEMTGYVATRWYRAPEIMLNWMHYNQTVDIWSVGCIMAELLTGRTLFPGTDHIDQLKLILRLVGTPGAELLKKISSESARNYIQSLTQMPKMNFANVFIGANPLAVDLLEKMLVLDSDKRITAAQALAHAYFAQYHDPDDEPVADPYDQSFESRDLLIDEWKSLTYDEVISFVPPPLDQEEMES

IC50 [1] | remaining at 2 µM [2] | remaining at 2 µM [3] | SMILES | inhibition in vivo at 5 mg/kg (Rattus norvegicus)
3770 nM |  |  | Fc1ccc(Sc2ccc3nnc(C4CCNCC4)n3c2)c(F)c1 | 
1170 nM |  |  | O=C(O)c1ccc(-c2nnc3ccc(Sc4ccc(F)cc4F)cn23)cc1 | 
> 10000 nM |  |  | CC(C)c1nnc2ccc(Sc3ccc(Br)cc3C(F)(F)F)cn12 | 
 | 23% | 65% | CC(C)c1nnc2ccc(Sc3ccc(F)cc3F)c(Cl)n12 | 
 | 37% | 71% | CC(C)c1nnc2cc(Cl)c(Sc3ccc(F)cc3F)cn12 | 
8240 nM |  |  | CC(C)c1nnc2ccc(Sc3ccc(Cl)cc3Cl)cn12 | 
> 10000 nM |  |  | CC(C)c1nnc2ccc(Sc3ccc(F)cc3C(F)(F)F)cn12 | 
 | 46% | 89% | CC(C)c1nnc2ccc(Sc3ccc(F)cc3F)cn12 | 61%
 | 100% | 100% | CC(C)c1nnc2ccc([S+]([O-])c3ccc(F)cc3F)cn12 (centres undefined) | 
7370 nM |  |  | CC(C)c1nnc2ccc(C(=O)Cc3cc(F)cc(F)c3)cn12 | 
 | 20% | 39% | CC(C)c1nnc2cc(Cl)c(Sc3ccc(F)cc3F)c(Cl)n12 | 
> 10000 nM |  |  | CC(C)c1nnc2ccc(S(=O)(=O)c3ccc(F)cc3F)cn12 | 
1050 nM | 88% | 74% | CC(C)c1nnc2ccc(C(=O)c3ccc(F)cc3F)cn12 | 
322 nM |  |  | COC(=O)c1ccc(-c2nnc3ccc(Sc4ccc(F)cc4F)cn23)cc1 | 
7.2 nM |  |  | Fc1ccc(Sc2ccc3nnc(-c4ccc(F)cc4F)n3c2)c(F)c1 | 
> 10000 nM |  |  | CC(C)c1nnc2ccc(C(=O)Nc3cc(F)cc(F)c3)cn12 | 
 | 9% | 24% | CC(C)c1nnc2cc(Cl)c(Sc3ccc(F)cc3F)c(Br)n12 | 
85 nM | 54% | 53% | CC(C)c1nnc2ccc(CCc3ccc(F)cc3F)cn12 | 
